{"data": "Measurements collected from several papers", "target": "Mitogen-activated protein kinase kinase kinase kinase 4 (MAP4K4, Homo sapiens, UniProt O95819)", "note": "Lines come from different studies, so protocols differ."}
{"Structure (SMILES)": "Cc1ccc(C(=O)Nc2ccc(CN3CCN(C)CC3)c(C(F)(F)F)c2)cc1C#Cc1cnc2cccnn12", "effect on": "enzyme activity", "mode": "inhibitor", "tested at": "23.5 nM", "quantity": "remaining activity", "result": "27%"}
{"Structure (SMILES)": "CC/C(=N\\NC(=O)NCc1cccc(O)c1)c1ccc(O)c(C)c1O", "effect on": "enzyme activity", "mode": "inhibitor", "tested at": "0.1 µM", "quantity": "inhibition", "result": "3.8%"}
{"Structure (SMILES)": "Cc1ccc(Nc2nccc(N(C)c3ccc4c(C)n(C)nc4c3)n2)cc1S(N)(=O)=O", "effect on": "enzyme activity", "mode": "inhibitor", "tested at": "0.5 µM", "quantity": "remaining activity", "result": "77.4%"}
{"Structure (SMILES)": "CC(C)CC(=O)N1CCc2nc(-c3ccc(Br)cc3)nc(N(C)Cc3ccccc3)c2C1", "effect on": "cell-free assay", "method": "competition with immobilised ligand", "tested at": "0.1 µM", "quantity": "remaining binding", "result": "84%"}
{"Structure (SMILES)": "Nc1ncnc2occ(-c3ccc(NC(=O)Nc4cc(C(F)(F)F)ccc4F)cc3)c12", "effect on": "cell-free assay", "mode": "inhibitor", "tested at": "20 µM", "quantity": "remaining signal", "result": "0%"}
{"Structure (SMILES)": "Oc1ccc(-c2nc(-c3ccncc3)c(-c3ccc(F)cc3)[nH]2)cc1", "effect on": "cell-free assay", "tested at": "0.5 µM", "quantity": "remaining signal", "result": "86.5%"}
{"Structure (SMILES)": "O=C(O)c1cc(-c2ccc(C3CCNCC3)cc2)c2ccc(-c3ccc(C(F)(F)F)cc3)cc2c1", "effect on": "cell-free assay", "method": "competition with immobilised ligand", "tested at": "1 µM", "quantity": "remaining binding", "result": "87%"}
{"Structure (SMILES)": "COc1cc(Cl)c(C(=O)N[C@@H](CN[C@H]2CC[C@@H](N)CC2)Cc2ccc(C#N)cc2)cc1-c1ccc(CN[C@H](C)c2ccc(C)cc2)o1", "effect on": "enzyme activity", "mode": "inhibitor", "tested at": "1 µM", "quantity": "remaining activity", "result": "96%"}
{"Structure (SMILES)": "CO[C@@H](C)c1c(Nc2ccc([C@@H](N(C)C(=O)C3CCS(=O)(=O)CC3)C(F)(F)F)cc2)cnc2cc(Cl)nn12", "effect on": "cell-free assay", "method": "competition with immobilised ligand", "tested at": "1 µM", "quantity": "remaining binding", "result": "100%"}
{"Structure (SMILES)": "COc1cc2ncnc(Nc3ccc(Oc4ccccc4)cc3C)c2cc1OC", "effect on": "enzyme activity", "mode": "inhibitor", "tested at": "1 µM", "quantity": "inhibition", "result": "6%"}
{"Structure (SMILES)": "Cc1c(NC(=O)c2cc(C(N)=O)nc3cc(F)ccc23)c(C(F)(F)F)nn1Cc1ccc(C(C)(C)C)cc1", "effect on": "cell-free assay", "method": "competition with immobilised ligand", "tested at": "1 µM", "quantity": "remaining binding", "result": "76%"}
{"Structure (SMILES)": "Nc1nc(Nc2ccc(S(N)(=O)=O)cc2)nn1C(=O)c1c(F)cccc1F", "effect on": "cell-free assay", "tested at": "0.5 µM", "quantity": "remaining signal", "result": "83.8%"}
{"Structure (SMILES)": "CCCCN(CCCC)C(=O)CN1C[C@H](c2cc(OC)c3c(c2)OCO3)[C@@H](C(=O)O)[C@@H]1CC(C)(C)CCC", "effect on": "cell-free assay", "method": "competition with immobilised ligand", "tested at": "1 µM", "quantity": "remaining binding", "result": "100%"}
{"Structure (SMILES)": "CSc1nc(C)c(-c2ccnc(Nc3ccc(N4CCOCC4)cc3)c2)[nH]1", "effect on": "enzyme activity", "mode": "inhibitor", "tested at": "10 µM", "quantity": "inhibition", "result": "77.9%"}
{"Structure (SMILES)": "O=C(Nc1cnn(-c2csc(C(=O)NC3COC3)c2)c1)Nc1ccccc1Cl", "effect on": "enzyme activity", "mode": "inhibitor", "tested at": "5 µM", "quantity": "remaining activity", "result": "81.1%"}
{"Structure (SMILES)": "CS(=O)(=O)CCNCc1ccc(-c2ccc3ncnc(Nc4ccc(OCc5cccc(F)c5)c(Cl)c4)c3c2)o1", "effect on": "cell-free assay", "tested at": "0.5 µM", "quantity": "remaining signal", "result": "111%"}
{"Structure (SMILES)": "CC(C)(C)c1nc(-c2cccc(NS(=O)(=O)c3c(F)cccc3F)c2F)c(-c2ccnc(N)n2)s1", "effect on": "enzyme activity", "mode": "inhibitor", "method": "radiometric", "tested at": "1 µM", "quantity": "remaining activity", "result": "95%"}
{"Structure (SMILES)": "O=C(Nc1cnn(-c2csc(C(=O)NC3COC3)c2)c1)Nc1c(F)cccc1Cl", "effect on": "enzyme activity", "mode": "inhibitor", "tested at": "5 µM", "quantity": "remaining activity", "result": "90.4%"}
